Source: ChEMBL document CHEMBL2157978, “Design, synthesis, and biological evaluation of nonsteroidal cycloalkane[d]isoxazole-containing androgen receptor modulators” (J Med Chem, 2012)
Where a chain is given by its changes, count along the chain named. Several values for one entry are separate records, joined by “and”; a condition that tells them apart may be missing. Equal entries are not always repeated. Activity calls are given as the source filed them.

Columns and labels:
[1] = test system: Androgen receptor (Homo sapiens), P10275 [T878A]; experiment: Antagonist activity at human Androgen receptor T877A mutant expressed in COS-1 cells co-transfected with pSG5 assessed as reduction in testosterone induced luciferase activity at 10 uM after 18 hrs relative untreated control; assay type: functional, cell-based
Sequence of Androgen receptor (Homo sapiens), P10275 [T878A] (P10275 whole entry T878A): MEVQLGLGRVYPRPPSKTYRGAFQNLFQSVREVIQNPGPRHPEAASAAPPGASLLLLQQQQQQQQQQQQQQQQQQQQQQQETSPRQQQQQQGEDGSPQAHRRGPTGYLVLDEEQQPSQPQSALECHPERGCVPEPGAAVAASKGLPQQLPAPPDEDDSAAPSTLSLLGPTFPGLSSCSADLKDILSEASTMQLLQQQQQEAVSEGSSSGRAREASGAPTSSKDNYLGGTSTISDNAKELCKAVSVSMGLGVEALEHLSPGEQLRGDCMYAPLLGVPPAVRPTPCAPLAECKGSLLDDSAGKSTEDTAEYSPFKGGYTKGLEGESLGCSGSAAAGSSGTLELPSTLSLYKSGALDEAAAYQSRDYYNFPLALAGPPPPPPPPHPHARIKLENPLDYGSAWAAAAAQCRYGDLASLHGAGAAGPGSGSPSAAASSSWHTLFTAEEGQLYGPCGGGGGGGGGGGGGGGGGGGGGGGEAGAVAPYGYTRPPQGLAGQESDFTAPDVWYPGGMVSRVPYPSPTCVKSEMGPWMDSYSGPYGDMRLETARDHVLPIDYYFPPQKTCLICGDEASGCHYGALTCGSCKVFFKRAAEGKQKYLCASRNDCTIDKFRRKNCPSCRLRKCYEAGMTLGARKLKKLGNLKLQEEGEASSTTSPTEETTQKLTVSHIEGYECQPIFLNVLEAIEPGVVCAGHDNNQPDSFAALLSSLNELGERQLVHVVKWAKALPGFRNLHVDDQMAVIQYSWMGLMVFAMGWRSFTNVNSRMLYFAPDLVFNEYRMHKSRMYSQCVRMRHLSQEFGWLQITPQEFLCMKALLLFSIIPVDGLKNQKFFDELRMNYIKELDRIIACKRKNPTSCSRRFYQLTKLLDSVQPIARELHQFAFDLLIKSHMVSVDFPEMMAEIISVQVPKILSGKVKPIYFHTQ
Procedure, shortened: (§1)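 COS-1 cells were grown in DMEM with dextran-charcoal-treated FBS (2.5% during transfection). They were transfected for 24 h with pSG5-hART877A or pSG5-hARW741L, plus the pProbasin(−285/+32)-Luc reporter and a pCMVβ control.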

[2] = target: T1, Androgen receptor (Homo sapiens) (UniProt P10275); experiment: Agonist activity at wild type human androgen receptor expressed in COS-1 cells co-transfected with pSG5 assessed as effect on testosterone induced luciferase activity at 10 uM after 18 hrs relative untreated control; assay type: functional, cell-based
T1 sequence (whole entry): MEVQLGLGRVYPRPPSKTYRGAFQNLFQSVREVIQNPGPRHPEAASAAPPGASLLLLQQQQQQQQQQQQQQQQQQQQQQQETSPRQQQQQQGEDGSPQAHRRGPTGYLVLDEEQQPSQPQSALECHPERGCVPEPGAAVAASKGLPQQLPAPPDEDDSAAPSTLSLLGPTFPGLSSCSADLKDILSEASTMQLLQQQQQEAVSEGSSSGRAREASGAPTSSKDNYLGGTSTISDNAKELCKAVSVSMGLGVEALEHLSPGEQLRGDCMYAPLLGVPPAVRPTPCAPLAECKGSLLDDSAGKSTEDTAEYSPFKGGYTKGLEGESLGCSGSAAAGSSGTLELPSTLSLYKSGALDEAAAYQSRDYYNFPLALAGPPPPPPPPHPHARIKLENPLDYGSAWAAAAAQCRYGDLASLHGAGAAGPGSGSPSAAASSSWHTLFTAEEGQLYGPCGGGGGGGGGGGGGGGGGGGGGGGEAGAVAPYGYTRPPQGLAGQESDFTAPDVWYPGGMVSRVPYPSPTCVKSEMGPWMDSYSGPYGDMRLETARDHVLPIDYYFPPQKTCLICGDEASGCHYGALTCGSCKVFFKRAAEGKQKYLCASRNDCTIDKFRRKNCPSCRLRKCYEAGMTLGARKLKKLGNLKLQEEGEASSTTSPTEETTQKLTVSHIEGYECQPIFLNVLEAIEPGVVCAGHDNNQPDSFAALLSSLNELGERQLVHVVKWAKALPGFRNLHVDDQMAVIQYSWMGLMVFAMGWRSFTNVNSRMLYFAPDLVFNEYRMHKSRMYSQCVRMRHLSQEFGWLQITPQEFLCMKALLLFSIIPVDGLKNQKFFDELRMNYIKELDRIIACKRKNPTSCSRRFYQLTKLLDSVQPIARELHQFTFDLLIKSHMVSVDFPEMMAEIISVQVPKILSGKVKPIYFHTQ

[3] = target: Luciferin 4-monooxygenase (Photinus pyralis) (UniProt P08659); experiment: Inhibition of Photinus pyralis recombinant luciferase at 10 uM incubated for 20 mins
Sequence of Luciferin 4-monooxygenase (Photinus pyralis) (P08659 whole entry): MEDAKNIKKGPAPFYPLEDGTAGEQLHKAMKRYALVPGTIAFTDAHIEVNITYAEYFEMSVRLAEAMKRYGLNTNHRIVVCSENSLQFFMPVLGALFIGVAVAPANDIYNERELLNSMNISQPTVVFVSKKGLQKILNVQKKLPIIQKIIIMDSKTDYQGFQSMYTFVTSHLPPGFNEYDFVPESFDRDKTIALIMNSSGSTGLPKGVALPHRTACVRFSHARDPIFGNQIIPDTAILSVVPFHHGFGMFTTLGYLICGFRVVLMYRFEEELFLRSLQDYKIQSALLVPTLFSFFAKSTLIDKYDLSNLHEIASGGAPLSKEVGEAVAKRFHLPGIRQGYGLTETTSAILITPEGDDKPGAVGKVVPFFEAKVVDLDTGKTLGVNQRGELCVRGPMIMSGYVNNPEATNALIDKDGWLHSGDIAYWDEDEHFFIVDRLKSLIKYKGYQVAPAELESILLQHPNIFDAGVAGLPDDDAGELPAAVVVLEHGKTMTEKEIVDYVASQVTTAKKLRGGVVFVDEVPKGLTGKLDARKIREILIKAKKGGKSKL
Procedure, shortened: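 Purified firefly luciferase diluted to 0.1 μg/mL in 1x Reporter Lysis Buffer, with compound added from ethanol stocks (10⁻³–10⁻⁷ mol/L dilutions) in triplicate. Incubated 20 min at rt, then luciferase substrate added and luminescence read. Blank (lysis buffer) and ethanol-vehicle controls were included.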

[4] = target: T2, Androgen receptor (Homo sapiens, UniProt P10275); experiment: Displacement of [3H]R1881 from wild type human androgen receptor expressed in COS-1 cells co-transfected with pSG5 after 2 hrs by scintillation assay
T2 sequence (P10275 whole entry): T1 sequence (whole entry)

[5] = test system: T3, Androgen receptor (Homo sapiens), P10275 [W742L]; experiment: Antagonist activity at human Androgen receptor W741L mutant expressed in COS-1 cells co-transfected with pSG5 assessed as reduction in testosterone induced luciferase activity at 10 uM after 18 hrs relative untreated control; assay type: functional, cell-based; procedure, shortened: as §1
T3 sequence (whole entry): T1 sequence (whole entry) with W742L

[6] = target: T1, Androgen receptor (Homo sapiens); experiment: Agonist activity at wild type human androgen receptor expressed in COS-1 cells co-transfected with pSG5 assessed as effect on testosterone induced luciferase activity at 1 nM to 10 uM after 18 hrs relative untreated control; assay type: functional, cell-based
Procedure, shortened: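 COS-1 cells were seeded in DMEM with 10% dextran-charcoal-treated FBS. After switching to 2.5% FBS, they were transfected for 24 h with pSG5-hAR, the pProbasin(−285/+32)-Luc reporter and a pCMVβ internal control. […] Luciferase was normalized to β-galactosidase and protein.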

[7] = target: T1, Androgen receptor (Homo sapiens); experiment: Potency index, ratio of RBA of (R)-bicalutamide to RBA of compound for human androgen receptor
[8] = target: T1, Androgen receptor (Homo sapiens); experiment: Potency index, ratio of RBA of hydroxyflutamide to RBA of compound for human androgen receptor

SMILES | Activity [1] | Activity [2] | inhibition [3] | IC50 [4] | Activity [5] | Activity [6] | Ratio [7] | Ratio [8]
O=[N+]([O-])c1ccc(C2=NOC3CCCCC23)cc1C(F)(F)F (racemic) | Active | inactive | inactive | 120 nM | Active | inactive | – | –
O=[N+]([O-])c1ccc(C2=NO[C@H]3CCCCC[C@@H]23)c(C(F)(F)F)c1 | – | inactive | inactive | 389 nM | – | – | – | –
N#Cc1ccc(C2=NOC3CCCC23)c(C(F)(F)F)c1 (racemic) | – | inactive | inactive | 447 nM | – | – | – | –
Fc1ccc(C2=NOC3CCCCC23)cc1C(F)(F)F (racemic) | – | inactive | inactive | 1100 nM | – | – | – | –
O=[N+]([O-])c1ccc(C2=NO[C@@H]3CCC[C@H]23)cc1C(F)(F)F | – | inactive | inactive | 302 nM | – | – | – | –
N#Cc1ccc(C2=NOC3CCCCC23)cc1C(F)(F)F (racemic) | Active | inactive | inactive | 27.5 nM | Active | inactive | 4 | 8
Fc1ccc(C2=NOC3CCCC23)cc1C(F)(F)F (racemic) | – | inactive | inactive | 1480 nM | – | – | – | –
O=[N+]([O-])c1ccc(C2=NO[C@H]3CCC[C@@H]23)cc1C(F)(F)F | – | inactive | inactive | 2510 nM | – | – | – | –
O=[N+]([O-])c1ccc(C2=NOC3CCCC23)c(C(F)(F)F)c1 (racemic) | – | inactive | inactive | 269 nM | – | – | – | –
N#Cc1ccc(C2=NOC3CCCCCCC23)cc1C(F)(F)F (racemic) | – | inactive | inactive | 295 nM | – | – | – | –
N#Cc1ccc(C2=NO[C@H]3CCC[C@@H]23)cc1C(F)(F)F | – | inactive | inactive | 617 nM | – | – | – | –
Fc1ccc(C2=NOC3CCCCCC23)c(C(F)(F)F)c1 (stereo not drawn) | – | inactive | inactive | 661 nM and 813 nM | – | – | – | –
O=[N+]([O-])c1ccc(C2=NO[C@@H]3CCCC[C@H]23)c(C(F)(F)F)c1 | – | inactive | inactive | 129 nM | – | – | – | –
Fc1ccc(C2=NOC3CCCCCC23)cc1C(F)(F)F (racemic) | – | inactive | inactive | 11000 nM | – | – | – | –
O=[N+]([O-])c1ccc(C2=NO[C@H]3CCCC[C@@H]23)c(C(F)(F)F)c1 | – | inactive | inactive | 263 nM | – | – | – | –
